{"data": "Assay results collected from several papers", "note": "Each line is one published result; the experiments were not run side by side."}
{"Structure (SMILES)": "CCCCCCCCCCCCCCCCCCOc1ccccc1CC(=O)OCC[N+]1(C)CCCCC1", "cell line": "NCI-H23", "test": "cell growth or viability, SRB", "setting": "10 µM", "quantity": "inhibition", "result": "70.2%"}
{"Structure (SMILES)": "C[C@@H]1COCCN1c1cc(C2([S@](C)(=N)=O)CC2)nc(-c2cc[nH]c3nccc2-3)n1", "cell line": "CT26", "test": "cell growth or viability, ATP luminescence", "setting": "24 h", "quantity": "IC50", "result": "27.6 µM"}
{"Structure (SMILES)": "CC(C)C[C@H](NC(=O)[C@H](Cc1ccccc1)NC(=O)c1cnccn1)B(O)O", "cell line": "CHP-212", "test": "cell growth or viability, SRB", "setting": "41.15 nM", "quantity": "viability", "result": "90.7%"}
{"Structure (SMILES)": "NCCC(=O)Nc1ccccc1/N=c1\\cc(-c2ccc3nc(N)oc3c2)oc2cc(O)ccc12", "cell line": "MOLM-13", "test": "cell growth or viability, CCK-8", "setting": "1 µM", "quantity": "inhibition", "result": "3.71%"}
{"Structure (SMILES)": "COC(=O)[C@H]1[C@@H](O)[C@@]2(O)c3c(OC)cc(O[C@@H]4O[C@@H]([C@H](O)CO)CO[C@H]4OC)cc3O[C@@]2(c2ccc(OC)cc2)[C@@H]1c1ccccc1", "cell line": "C6661", "test": "cell growth or viability, MTS", "setting": "48 h", "quantity": "IC50", "result": "0.007 µM"}
{"Structure (SMILES)": "N#CSCc1cc(=O)oc2cc(O)ccc12", "cell line": "SW1573", "test": "cell growth or viability, SRB", "quantity": "GI50", "result": "5.5 µM"}
{"Structure (SMILES)": "CCCCCCCCCCCCCCCCCCOCC(COP(=O)([O-])OCC[N+](C)(C)C)OC (stereo not drawn)", "cell line": "NCI-H23", "test": "cell growth or viability, SRB", "setting": "10 µM", "quantity": "inhibition", "result": "10.9%"}
{"Structure (SMILES)": "COCCC(=O)Nc1ccccc1/N=c1\\cc(-c2ccc3nc(N)oc3c2)oc2ccccc12", "cell line": "MOLM-13", "test": "cell growth or viability, CCK-8", "setting": "1 µM", "quantity": "inhibition", "result": "2.66%"}
{"Structure (SMILES)": "CCNNC(=O)c1ccc(CN(CC(=O)NCc2ccccc2)C(=O)c2ccc(N(C)C)cc2)cc1", "cell line": "A2780cisR", "test": "cell growth or viability, MTT", "setting": "72 h", "quantity": "IC50", "result": "4.62 µM"}
{"Structure (SMILES)": "NCCC(=O)Nc1ccc(/N=c2\\cc(-c3ccc4c(c3)OCO4)oc3ccccc23)cc1", "cell line": "MOLM-13", "test": "cell growth or viability, CCK-8", "setting": "1 µM", "quantity": "inhibition", "result": "3.6%"}
{"Structure (SMILES)": "C=C(C)[C@@H]1CC[C@]2(C)CC[C@]3(C)[C@H](CC[C@@H]4[C@@]5(C)CC[C@H](O)C(C)(C)[C@@H]5CC[C@]43C)[C@@H]12", "cell line": "SIM-A9", "test": "NO release, inhibitor, Griess", "setting": "106.7 µM, LPS-stimulated", "quantity": "inhibition", "result": "1.81%"}
{"Structure (SMILES)": "C(=N\\Nc1cc(N/N=C/c2cccc3cccnc23)nc(-c2ccccc2)n1)/c1cccc2cccnc12", "cell line": "Bel-7402", "test": "cell growth or viability, MTT", "setting": "48 h", "quantity": "IC50", "result": "11.1 µM"}
{"Structure (SMILES)": "[NH2][Pt]([NH2])([Cl])[Cl]", "cell line": "NCI-H1573", "test": "cell growth or viability, MTT", "setting": "48 h", "quantity": "IC50", "result": "75.8 µM"}
{"Structure (SMILES)": "Cc1cc(=O)oc2cc(OCCCCSC#N)ccc12", "cell line": "SW1573", "test": "cell growth or viability, SRB", "quantity": "GI50", "result": "0.63 µM"}
{"Structure (SMILES)": "CCCCCCCCCCCCCCCCCCOc1ccc(CC(=O)OCC[N+]2(C)CCOCC2)cc1", "cell line": "NCI-H23", "test": "cell growth or viability, SRB", "setting": "10 µM", "quantity": "inhibition", "result": "5.91%"}
{"Structure (SMILES)": "N[C@@H](CO)C(=O)Nc1ccccc1/N=c1\\cc(-c2ccc3c(c2)OCO3)oc2ccccc12", "cell line": "MOLM-13", "test": "cell growth or viability, CCK-8", "setting": "1 µM", "quantity": "inhibition", "result": "8.02%"}
{"Structure (SMILES)": "CC(=O)O[C@H]1C(=O)[C@@]2(C)[C@H]([C@H](OC(=O)c3ccccc3)[C@]3(O)C[C@H](OC(=O)[C@H](O)[C@@H](NC(=O)c4ccccc4)c4ccccc4)C(C)=C1C3(C)C)[C@]1(OC(C)=O)CO[C@@H]1C[C@@H]2O", "cell line": "CHP-212", "test": "cell growth or viability, SRB", "setting": "10 µM", "quantity": "viability", "result": "5.97%"}
{"Structure (SMILES)": "C#Cc1cccc(Nc2ncnc3cc(OCCOC)c(OCCOC)cc23)c1", "cell line": "Bel-7402", "test": "cell growth or viability, MTT", "setting": "48 h", "quantity": "IC50", "result": "> 20 µM"}
{"Structure (SMILES)": "Oc1cccc(-c2nc(N3CCOCC3)c3oc4ncccc4c3n2)c1", "cell line": "MOLM-13", "test": "cell growth or viability, CCK-8", "setting": "1 µM", "quantity": "inhibition", "result": "14.3%"}
{"Structure (SMILES)": "CCCCCCCCCCCCCCCCCCOc1ccccc1CC(=O)OCC[N+]1(C)CCOCC1", "cell line": "NCI-H23", "test": "cell growth or viability, SRB", "setting": "10 µM", "quantity": "inhibition", "result": "33.5%"}
{"Structure (SMILES)": "COc1ncnc(C2CC2)c1-c1ncc2cnn(Cc3ccc(-c4nc(C(F)(F)F)cn4C(C)C)cc3)c2n1", "cell line": "CHP-212", "test": "cell growth or viability, SRB", "setting": "25 µM", "quantity": "viability", "result": "76.7%"}
{"Structure (SMILES)": "CCCCCCCCCCCCCCCCCCOc1ccc(CC(=O)OCCC[N+](C)(C)C)cc1", "cell line": "NCI-H23", "test": "cell growth or viability, SRB", "setting": "10 µM", "quantity": "inhibition", "result": "18.9%"}
{"Structure (SMILES)": "CNCc1ccc(-c2cc(-c3nc(-c4ccc(S(=O)(=O)C(C)C)cc4)cnc3N)on2)cc1", "cell line": "CT26", "test": "cell growth or viability, ATP luminescence", "setting": "24 h", "quantity": "IC50", "result": "3.05 µM"}
{"Structure (SMILES)": "O=C(C[C@@H](C(F)F)n1ccc(F)n1)N1CCC(O)(Cn2cnc3c(cnn3-c3ccc(F)cc3)c2=O)CC1", "cell line": "CHP-212", "test": "cell growth or viability, SRB", "setting": "27.43 nM", "quantity": "viability", "result": "72.4%"}
{"Structure (SMILES)": "Nc1ccccc1/N=c1\\cc(-c2ccc3c(c2)OCO3)oc2ccccc12", "cell line": "MOLM-13", "test": "cell growth or viability, CCK-8", "setting": "1 µM", "quantity": "inhibition", "result": "5.39%"}
{"Structure (SMILES)": "O=c1[nH]cc(F)c(=O)[nH]1", "cell line": "Bel-7402", "test": "cell growth or viability, MTT", "setting": "48 h", "quantity": "IC50", "result": "15.8 µM"}
{"Structure (SMILES)": "CCCCCCCCCCCCCCCCCCOc1cccc(CC(=O)OCC[N+]2(C)CCOCC2)c1", "cell line": "NCI-H23", "test": "cell growth or viability, SRB", "setting": "10 µM", "quantity": "inhibition", "result": "4.14%"}
{"Structure (SMILES)": "NCC(=O)Nc1ccccc1/N=c1\\cc(-c2ccc3c(c2)OCCO3)oc2ccccc12", "cell line": "MOLM-13", "test": "cell growth or viability, CCK-8", "setting": "1 µM", "quantity": "inhibition", "result": "-2.55%"}
{"Structure (SMILES)": "CCCCCCCCCCCCCCCCCCOc1cccc(CC(=O)OCC[N+]2(C)CCCCC2)c1", "cell line": "NCI-H23", "test": "cell growth or viability, SRB", "setting": "10 µM", "quantity": "inhibition", "result": "16.1%"}
{"Structure (SMILES)": "O=C(Nc1ccccc1/N=c1\\cc(-c2ccc3c(c2)OCO3)oc2ccccc12)N1CCNCC1", "cell line": "MOLM-13", "test": "cell growth or viability, CCK-8", "setting": "1 µM", "quantity": "inhibition", "result": "1.47%"}
{"Structure (SMILES)": "COc1cccc2c1C(=O)c1c(O)c3c(c(O)c1C2=O)C[C@@](O)(C(=O)CO)C[C@@H]3O[C@H]1C[C@H](N)[C@H](O)[C@H](C)O1", "cell line": "CHP-212", "test": "cell growth or viability, SRB", "setting": "41.15 nM", "quantity": "viability", "result": "50.8%"}
{"Structure (SMILES)": "CCCCCCCCCCCCCCCCCCOc1ccc(CC(=O)OCC[N+](CC)(CC)CC)cc1", "cell line": "NCI-H23", "test": "cell growth or viability, SRB", "setting": "10 µM", "quantity": "inhibition", "result": "39.5%"}
{"Structure (SMILES)": "C(=N\\Nc1cc(N/N=C/c2ccc3ccccc3n2)nc(-c2ccccc2)n1)/c1ccc2ccccc2n1", "cell line": "Bel-7402", "test": "cell growth or viability, MTT", "setting": "48 h", "quantity": "IC50", "result": "10.2 µM"}
